Results on two compounds are retold here after paper PMC7203960 (ACS Omega, 2020).

Data set [1] in a line: Radical scavenging activity by DPPH method. The method, boiled down:
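DPPH (1.6 mg in 50 mL DMSO), 1.5 mL, was mixed with 1.5 mL of test compound at 100 μg/mL. The mixture stood 45 min at ambient temperature in the dark, then absorbance was read at 517 nm. Blank DPPH solution served as control. Scavenging % was computed from control and sample absorbances, in triplicate.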
On the technique in general: The DPPH test is a chemical assay of radical scavenging.

The next data set deals with AsPC1. Briefly: CellTiter-Glo luminescent cell viability assay, AsPC1. It is filed as cell-based. The settings on record: Homo sapiens, ASPC1, 72 h, read-out: IC50 AsPC1. Summed up:
(§1)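 AsPC1 and SW1990 human pancreatic cancer cells were obtained from ATCC and grown in RPMI with FBS, penicillin 100 IU/mL and streptomycin 100 μg/mL at 37 °C in 5% CO2. Compounds were made up as 100 mM DMSO stocks and diluted to 0.1 mM in sterile PBS. Cells were seeded at 1500 cells/well, held 24 h, then treated 72 h. Viability was read by CellTiter-Glo luminescence, in triplicate.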
For orientation: Cellular ATP, detected with luciferase, serves as a proxy for viable cell number.

In a further data set the test system is SW1990. Briefly: CellTiter-Glo luminescent cell viability assay, SW1990. It is filed as cell-based. As to conditions: Homo sapiens, SW1990, 72 h, read-out: IC50 SW1990. Summed up: as §1
The nature of data set [2]: CellTiter-Glo luminescent cell viability assay, non-cancerous cell line MRC5. In kind it is cell-based. As to conditions: human, MRC5 cells (non-cancerous cell line). The method, boiled down:
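Test compounds were made up as 100 mM DMSO stocks and diluted to 0.1 mM in sterile PBS. Cells were seeded at 1500 cells/well in 384-well plates and held 24 h before 72 h exposure. Viability was read by CellTiter-Glo luminescence on a microplate reader.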

Turning to `O=C1O[C@H]([C@@H](O)CO)C(O)=C1O` [AA, ascorbic acid], the “% scavenging (DPPH)” value in data set [1] (100 μg/mL, 45 min incubation, absorbance at 517 nm, triplicate) amounted to 88.75 ± 0.89%. In addition, in data set [1] (read-out: IC50 (DPPH radical scavenging), DPPH method), the IC50 (as a rule, the concentration that inhibits the measured activity by half) was found to be 170 µM.
For the compound `Nc1ccn([C@@H]2O[C@H](CO)[C@@H](O)C2(F)F)c(=O)n1` [gemcitabine], the IC50 in the data set with AsPC1 came out at 39.3 ± 4.44 µM; in the data set with SW1990, 35.1 ± 1.78 µM. In data set [2], this compound registered an IC50 at 72 h of 54.17 ± 0.2 µM.
